In ChEMBL document CHEMBL1138754, “Synthesis of taxoids with improved cytotoxicity and solubility for use in tumor-specific delivery” (J Med Chem, 2004):
Values after ≈ are worked out from the molar mass of the structure shown.

Columns and labels:
[1] = Solubility in 10% DMA (expressed as mean of 3 determinations); type: physicochemical; settings: read-out: S
Procedure, shortened: (§1)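 200 μg of taxane was dissolved in 50 µL of organic solvent (DMA, DMSO or ethanol), then diluted to 500 µL (10% organic) with conjugation buffer: 0.1 M potassium phosphate, 1 mM EDTA, pH 6.5. The mixture was vortexed and centrifuged, and the taxane concentration in the supernatant was measured spectrophotometrically.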

MCF7 [2] = experiment: In vitro inhibitory concentration that inhibits 50% of the growth of MCF-7 human breast cell carcinoma cell line after 72 hr of drug exposure.; type: functional, cell-based; settings: MCF7, 72 h
A549 [3] = experiment: In vitro inhibitory concentration that inhibits 50% of the growth of A549 non small cell lung carcinoma cell line after 72 hr of drug exposure.; type: functional, cell-based; settings: Homo sapiens, A549, 72 h
[4] = Solubility in 10% Ethanol (expressed as mean of 3 determinations); type: physicochemical; settings: read-out: S; procedure, shortened: as §1
[5] = Solubility in 10% DMSO(expressed as mean of 3 determinations); type: physicochemical; settings: read-out: S; procedure, shortened: as §1
A549 [6] = experiment: In vitro inhibitory concentration that inhibits 50% of the growth of A549 non small cell lung carcinoma cell line after 72 hr of drug exposure. (IC50 based on 2 separate determinations); type: functional; settings: Homo sapiens, A549, 72 h
MCF7 [7] = experiment: In vitro inhibitory concentration that inhibits 50% of the growth of MCF-7 human breast cell carcinoma cell line after 72 hr of drug exposure. (IC50 based on 2 separate determinations); type: functional; settings: MCF7, 72 h
[8] = Solubility in 10% DMSO (expressed as mean of 3 determinations); type: physicochemical; settings: read-out: S; procedure, shortened: as §1
MCF7 [9] = experiment: Inhibitory concentration that inhibits 50% of the growth of MCF-7 human breast cell carcinoma cell line after 72 hr of drug exposure. (Table 3); type: functional, cell-based; settings: MCF7, 72 h
Breast carcinoma cell = experiment: Inhibitory concentration that inhibits 50% of the growth of LCC6/P9 human breast cell carcinoma cell line after 72 hr of drug exposure.; type: functional, cell-based
[10] = Inhibitory concentration that inhibits 50% of the growth of Namalwa MDR Burkitts lymphoma MDR cell carcinoma cell line after 72 hr of drug exposure.; type: functional, cell-based; settings: Homo sapiens
[11] = Solubility in 10% DMA(expressed as mean of 3 determinations); type: physicochemical; settings: read-out: S; procedure, shortened: as §1
[12] = Inhibitory concentration that inhibits 50% of the growth of Namalwa Burkitts lymphoma cell carcinoma cell line after 72 hr of drug exposure.; type: functional, cell-based; settings: Homo sapiens
MDR = experiment: Inhibitory concentration that inhibits 50% of the growth of LGM MDR human breast cell carcinoma cell line after 72 hr of drug exposure.; type: functional, cell-based
NCI/ADR-RES = experiment: Inhibitory concentration that inhibits 50% of the growth of NCI ADR RES human […] cell carcinoma cell line after 72 h of drug exposure.; type: functional, cell-based

Compound	solubility [1] [µg/mL]	IC50 (MCF7 [2]) [nM]	IC50 (A549 [3]) [nM]	solubility [4] [µg/mL]	solubility [5] [µg/mL]	IC50 (A549 [6]) [nM]	IC50 (MCF7 [7]) [nM]	solubility [8] [µg/mL]	IC50 (MCF7 [9]) [nM]	IC50 (Breast carcinoma cell) [nM]	solubility [11] [µg/mL]	IC50 [10] [nM]	IC50 [12] [nM]	IC50 (MDR) [nM]	IC50 (NCI/ADR-RES) [nM]
COc1ccc(OC)c(C(=O)O[C@H]2C3[C@](C)(C(=O)[C@H](O)C4=C(C)[C@@H](OC(=O)[C@H](O)[C@H](C=C(C)C)NC(=O)OC(C)(C)C)C[C@]2(O)C4(C)C)C(OC(=O)CCSSC)C[C@H]2OC[C@@]32OC(C)=O)c1 (stereo partly specified)	10 (≈ 10.2 µM)	0.07	0.13	2 (≈ 2.04 µM)	4 (≈ 4.08 µM)										
COc1ccc(OC)c(C(=O)O[C@H]2C3[C@](C)(C(=O)[C@H](O)C4=C(C)[C@@H](OC(=O)[C@H](O)[C@H](C=C(C)C)NC(=O)OC(C)(C)C)C[C@]2(O)C4(C)C)C(OC(=O)CCOCCOCCOCCOCCSSC)C[C@H]2OC[C@@]32OC(C)=O)c1 (stereo partly specified)	11 (≈ 9.51 µM)			13 (≈ 11.2 µM)		1	0.32	17 (≈ 14.7 µM)							
COc1ccc(OC)c(C(=O)O[C@H]2C3[C@](C)(C(=O)[C@H](OC(=O)CCOCCOCCOCCOCCOCCOCCOCCOCCOCCOCCSSC)C4=C(C)[C@@H](OC(=O)[C@H](O)[C@H](C=C(C)C)NC(=O)OC(C)(C)C)C[C@]2(O)C4(C)C)C(O)C[C@H]2OC[C@@]32OC(C)=O)c1 (stereo partly specified)	97 (≈ 68.3 µM)			127 (≈ 89.4 µM)	110 (≈ 77.4 µM)	1.1	0.58								
COc1ccc(OC)c(C(=O)O[C@H]2C3[C@](C)(C(=O)[C@H](OC(=O)CCOCCOCCOCCOCCSSC)C4=C(C)[C@@H](OC(=O)[C@H](O)[C@H](C=C(C)C)NC(=O)OC(C)(C)C)C[C@]2(O)C4(C)C)C(O)C[C@H]2OC[C@@]32OC(C)=O)c1 (stereo partly specified)		0.06	0.29	55 (≈ 47.6 µM)	82 (≈ 70.9 µM)				0.5	1.6	79 (≈ 68.3 µM)	0.9	0.45	18	19

Continued, in another order:

solubility [1] [µg/mL]	IC50 (MCF7 [2]) [nM]	IC50 (A549 [3]) [nM]	solubility [4] [µg/mL]	solubility [5] [µg/mL]	IC50 (A549 [6]) [nM]	IC50 (MCF7 [7]) [nM]	solubility [8] [µg/mL]	IC50 (MCF7 [9]) [nM]	IC50 (Breast carcinoma cell) [nM]	solubility [11] [µg/mL]	Compound	IC50 [10] [nM]	IC50 [12] [nM]	IC50 (MDR) [nM]	IC50 (NCI/ADR-RES) [nM]
	1	0.8									CSSCCC(=O)O[C@H]1C(=O)[C@]2(C)C(O)C[C@H]3OC[C@@]3(OC(C)=O)C2[C@H](OC(=O)c2ccccc2)[C@]2(O)C[C@H](OC(=O)[C@H](O)[C@H](C=C(C)C)NC(=O)OC(C)(C)C)C(C)=C1C2(C)C (stereo partly specified)				
26 (≈ 24.4 µM)	0.039	0.3	32 (≈ 30.1 µM)	26 (≈ 24.4 µM)							COc1ccc(OC)c(C(=O)O[C@H]2C3[C@](C)(C(=O)[C@H](OC(=O)N4CCN(CCSSC)CC4)C4=C(C)[C@@H](OC(=O)[C@H](O)[C@H](C=C(C)C)NC(=O)OC(C)(C)C)C[C@]2(O)C4(C)C)C(O)C[C@H]2OC[C@@]32OC(C)=O)c1 (stereo partly specified)				
	1	1.1									CSSCCN1CCN(C(=O)O[C@H]2C(=O)[C@]3(C)C(O)C[C@H]4OC[C@@]4(OC(C)=O)C3[C@H](OC(=O)c3ccccc3)[C@]3(O)C[C@H](OC(=O)[C@H](O)[C@H](C=C(C)C)NC(=O)OC(C)(C)C)C(C)=C2C3(C)C)CC1 (stereo partly specified)				
	0.05	0.09	10 (≈ 10.2 µM)	14 (≈ 14.3 µM)				0.4	1	8 (≈ 8.16 µM)	COc1ccc(OC)c(C(=O)O[C@H]2C3[C@](C)(C(=O)[C@H](OC(=O)CCSSC)C4=C(C)[C@@H](OC(=O)[C@H](O)[C@H](C=C(C)C)NC(=O)OC(C)(C)C)C[C@]2(O)C4(C)C)C(O)C[C@H]2OC[C@@]32OC(C)=O)c1 (stereo partly specified)	0.65	0.53	4	15
